# Test results published in ChEMBL document CHEMBL5532699, “Design, docking optimization, and evaluation of biotin-PEG4-1,8-naphthalimide as a potent and safe antitumor agent with dual targeting of ferroptosis and DNA” (RSC Med Chem, 2024).
# Experiments:
# T-24 = assay: Antiproliferative activity against human T24 cells incubated for 48 hrs by MTT assay; assay type: functional, cell-based; conditions: T-24, 48 h
# How it was run: (§1)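 Monolayer cells in DMEM with 10% FBS, penicillin and streptomycin, 37°C, 5% CO2. Exponentially growing cells were seeded in 96-well plates and exposed to compound for 48 h. MTT was then added for 4 h at 37°C. Medium was removed, formazan dissolved in DMSO, and OD read at 490 nm. Each plate had five replicate wells, and assays were repeated three times per line.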
# MDA-MB-231 = assay: Antiproliferative activity against human MDA-MB-231 cells incubated for 48 hrs by MTT assay; assay type: functional, cell-based; conditions: MDA-MB-231, 48 h; how it was run: as §1
# [1] = Toxicity in nude mouse xenografted with human MGC-803 cells assessed as pathological changes in spleen at 12 to 48 mg/kg, ip administered once every two days for 21 days by H and E staining based analysis; assay type: organism-based; conditions: in vivo, 504 h, dose 12-48 mg/kg, time 21 day
# How it was run: (§2)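 Nude mice carrying s.c. xenografts (1×10^6 cells, right flank) randomized at 60–80 mm³ (n = 6), dosed i.p. every 2 days in 5% v/v DMSO/saline. Major organs examined by H&E staining at 200× magnification.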
# [2] = Toxicity in nude mouse xenografted with human MGC-803 cells assessed as pathological changes in lungs at 12 to 48 mg/kg, ip administered once every two days for 21 days by H and E staining based analysis; assay type: organism-based; conditions: in vivo, 504 h, dose 12-48 mg/kg, time 21 day; how it was run: as §2
# [3] = Toxicity in nude mouse xenografted with human U-251 cells assessed as pathological changes in liver at 24 to 48 mg/kg, ip administered once every two days for 21 days by H and E staining based analysis; assay type: organism-based; conditions: in vivo, 504 h, dose 24-48 mg/kg, time 21 day; how it was run: as §2
# [4] = Toxicity in nude mouse xenografted with human U-251 cells assessed as pathological changes in spleen at 24 to 48 mg/kg, ip administered once every two days for 21 days by H and E staining based analysis; assay type: organism-based; conditions: in vivo, 504 h, dose 24-48 mg/kg, time 21 day; how it was run: as §2
# MGC-803 [5] = assay: Induction of cell cycle arrest in human MGC-803 cells assessed as accumulation of cells at G0/G1 phase at 100 uM incubated for 24 hrs by PI staining based flow cytometry (Rvb=59.09%); assay type: functional
# MGC-803 [6] = assay: Induction of cell cycle arrest in human MGC-803 cells assessed as accumulation of cells at G2/M phase at 100 uM incubated for 24 hrs by PI staining based flow cytometry (Rvb=12.91%); assay type: functional
structure (smiles),measurement,setting,value
CN(C)CCN1C(=O)c2cccc3c(N4CCN(C(=O)CCOCCOCCOCCOCCNC(=O)CCCCC5SCC6NC(=O)NC65)CC4)ccc(c23)C1=O (stereo not drawn),IC50,T-24,> 50 µM
same,IC50,MDA-MB-231,> 50 µM
same,Activity,[1],Non-Toxic
same,Activity,[2],Non-Toxic
same,Activity,[3],Non-Toxic
same,Activity,[4],Non-Toxic
same,Activity,MGC-803 [5],39.71%
same,Activity,MGC-803 [6],18.57%
